In the library only some 2% were active in any assay of this set; here they are far more common.
CCR6 antag – CCR6 receptor antagonists, primary screen, cell-based, CHO-K1, luminescence, beta-arrestin, uHTS; C-C chemokine receptor type 6 (Homo sapiens), P51684; CHO-K1 CCR6 PathHunter beta-arrestin, CCL20-stimulated; inhibition, % at 20 µM; 340,000 compounds, 0.49% hits;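 active means compounds whose inhibition of the agonist-driven luminescence signal at 20 µM reaches about 50%, limit read from the data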;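 further: cells stimulated with CCL20 at 14 nM final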
APJ antagonist – antagonists of human apelin receptor APJ, primary screen, CHO-K1 cells, beta-arrestin complementation, luminescence. P35414. inhibition, % at 20 µM. 330,000 compounds, 0.32% hits. AID 2521, 2010;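 active means inhibition above about 40% at 20 µM, limit read from the data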;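 further: cells challenged with 10 nM apelin-13 agonist together with compound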
FXN GAA850 act – FXN promoter activators, primary screen, cell-based, luciferase luminescence, HEK293 lucGAA850; activation, % at 6 µM; 360,000 compounds, 0.56% hits; HEK293 lucGAA850 FXN promoter luciferase reporter, 24 h; percent of 10 µM SAHA response;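 active means activation above the average of all compounds screened plus 3 SD, cutoff fixed separately per campaign, cut at about 7.5% in these data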
CXCR6 inh – CXCR6 receptor inhibitors, primary screen, cell-based, beta-arrestin, luminescence, CHO-K1 PathHunter, 1536-well; C-X-C chemokine receptor type 6 (Homo sapiens), O00574; inhibition, % at 20 µM; 360,000 compounds, 0.36% hits; AID 602244, 2012; in the data active means inhibition above about 34%, passing the limit was not always enough;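 further: antagonist mode with CXCL16 agonist at 10 nM final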
EBI2 block – EBI2 receptor antagonists, beta-arrestin recruitment, primary screen, cell-based, luminescence, 7a,25-OHC stimulation, uHTS | inhibition, % at 5 µM | 7a,25-OHC stimulated | AID 651636, 2012 | 360,000 compounds, 0.81% hits; in the data active means inhibition above about 38%;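 further: enzyme fragment complementation signal reports receptor beta-arrestin coupling in cells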
Target sequence (P32249 whole entry, looked up, the tested form may be a part): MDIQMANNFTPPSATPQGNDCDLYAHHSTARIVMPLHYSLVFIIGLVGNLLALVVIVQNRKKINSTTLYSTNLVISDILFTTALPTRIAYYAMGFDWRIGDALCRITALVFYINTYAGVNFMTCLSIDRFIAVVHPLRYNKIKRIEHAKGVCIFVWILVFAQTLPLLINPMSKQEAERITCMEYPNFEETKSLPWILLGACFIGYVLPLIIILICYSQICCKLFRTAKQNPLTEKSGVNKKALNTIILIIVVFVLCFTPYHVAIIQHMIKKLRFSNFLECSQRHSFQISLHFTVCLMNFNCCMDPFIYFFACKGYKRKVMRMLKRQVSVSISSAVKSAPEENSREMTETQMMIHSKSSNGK
APJ ag – agonists of human apelin receptor APJ, primary screen, CHO-K1 cells, PathHunter beta-arrestin, luminescence. P35414. 0% DMSO wells, 100% apelin. activation, % at 20 µM. 330,000 compounds, 0.11% hits. AID 2520, 2010;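 active means activation more than six SD over the plate average, tested at 20 µM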
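system = engineered CHO-K1 APJ arrestin reporter cells | input = 1000 cells per well | timing = overnight seeding, 90 min compound at 25 °C, 1 h detection | measured by = enzyme-fragment complementation luminescence | read-out = beta-arrestin recruitment to APJ as agonist activity, luminescent signal | control set = negative DMSO alone, positive Apelin-13 at 10 nM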
APJ antag confirm – APJ antagonists blocking beta-arrestin recruitment, confirmation, cell-based, luminescence, single concentration, uHTS hits | shares compounds with APJ antagonist | antagonist mode | inhibition, % at 20 µM | 950 compounds, 66% hits; in the data active means inhibition above about 50%
A number is an active result.

`CC(Cn1cncn1)C(=O)N1CCN(S(=O)(=O)c2ccccc2)CC1` (centres undefined) gave CCR6 antag inactive, APJ antagonist inactive, FXN GAA850 act inactive, CXCR6 inh inactive, EBI2 block inactive and APJ ag inactive.
Screening Cc1ccc2oc(Nc3nc(-c4ccccc4)cc(=O)[nH]3)nc2c1 returned CCR6 antag 58, APJ antagonist 54, APJ ag inactive and APJ antag confirm 62.
`Cc1cc(C)nc(NNS(=O)(=O)c2ccc(Cl)cc2)n1` gave CCR6 antag 53, APJ antagonist 75, FXN GAA850 act inactive, CXCR6 inh inactive, EBI2 block inactive, APJ ag inactive and APJ antag confirm 113.
For O=C1OC(c2ccc(F)cc2)=C/C1=C\c1ccc(O)cc1 the results were CCR6 antag 52, APJ antagonist 43, FXN GAA850 act inactive, CXCR6 inh inactive, EBI2 block inactive, APJ ag inactive and APJ antag confirm 74.
CN(Cc1c(O)ccc2c1oc(=O)c1ccccc12)C1CCCCC1 was read as CCR6 antag inactive, APJ antagonist 47, FXN GAA850 act inactive, CXCR6 inh inactive, EBI2 block inactive, APJ ag inactive and APJ antag confirm inactive.
For O=C(NNC(=S)Nc1ccccc1)NNC(=S)Nc1ccccc1 the results were CCR6 antag 56, APJ antagonist 44, FXN GAA850 act inactive, CXCR6 inh inactive, EBI2 block inactive, APJ ag inactive and APJ antag confirm 88.
`CC(=O)c1sc(NS(=O)(=O)c2ccc(C)cc2)nc1C` gave CCR6 antag inactive, APJ antagonist 53, FXN GAA850 act inactive, CXCR6 inh inactive, EBI2 block inactive, APJ ag inactive and APJ antag confirm inactive.
For Cc1cc(C)nc(NNS(=O)(=O)c2ccc(F)c(Cl)c2)n1 the results were CCR6 antag inactive, APJ antagonist 53, FXN GAA850 act inactive, CXCR6 inh inactive, EBI2 block inactive, APJ ag inactive and APJ antag confirm 109.
For OCCN1C[C@H](O)[C@@H](O)[C@H](O)[C@H]1CO the results were APJ antagonist 43, APJ ag inactive and APJ antag confirm 65.
`CC(C)(C)OC(=O)C(Cc1ccc(OC(C)(C)C)cc1)NC(=O)CNC(=O)CNC(=O)OCc1ccccc1` (centres undefined) gave CCR6 antag inactive, APJ antagonist inactive, FXN GAA850 act inactive, CXCR6 inh inactive, EBI2 block inactive and APJ ag inactive.
`COc1ccc(OCc2nnc(SCC(=O)NC3CCCCC3)o2)cc1` gave CCR6 antag inactive, APJ antagonist inactive, FXN GAA850 act inactive, CXCR6 inh inactive, EBI2 block inactive and APJ ag inactive.
`COc1ccc(NC(=O)COC(=O)CCc2nc3ccccc3c(=O)[nH]2)c(OC)c1` gave CCR6 antag inactive, APJ antagonist 41, FXN GAA850 act inactive, CXCR6 inh inactive, EBI2 block inactive, APJ ag inactive and APJ antag confirm inactive.
Screening CCOC(=O)Cn1cc(/C=C/[N+](=O)[O-])c2ccccc21 returned CCR6 antag inactive, APJ antagonist inactive, FXN GAA850 act inactive, CXCR6 inh inactive, EBI2 block inactive and APJ ag inactive.
COc1ccc(S(=O)(=O)NNc2nc(C)cc(C)n2)cc1Br was read as CCR6 antag inactive, APJ antagonist 54, FXN GAA850 act inactive, CXCR6 inh inactive, EBI2 block inactive, APJ ag inactive and APJ antag confirm 52.
For CC(=O)N1CCC(C(=O)NCCOc2ccc(C)cc2)CC1 the results were CCR6 antag inactive, APJ antagonist inactive, FXN GAA850 act inactive, CXCR6 inh inactive, EBI2 block inactive and APJ ag inactive.
Screening COC(=O)c1cc(C(=O)NCC2CCCCC2)cc([N+](=O)[O-])c1 returned CCR6 antag inactive, APJ antagonist inactive, FXN GAA850 act inactive, CXCR6 inh inactive, EBI2 block inactive and APJ ag inactive.
`O=C(CSc1nnc(COc2ccc(F)cc2)o1)N1CCCCC1` gave CCR6 antag inactive, APJ antagonist inactive, FXN GAA850 act inactive, CXCR6 inh inactive, EBI2 block inactive and APJ ag inactive.
`Cc1ccc(C)c(-c2cc(C(=O)NNC(=S)NCC(C)C)c3ccccc3n2)c1` gave CCR6 antag inactive, APJ antagonist 45, FXN GAA850 act inactive, CXCR6 inh inactive, EBI2 block inactive, APJ ag inactive and APJ antag confirm inactive.
Screening O=C(Cc1ccc(F)cc1)OCC(=O)c1cc2ccccc2o1 returned CCR6 antag 89, APJ antagonist 77, FXN GAA850 act inactive, CXCR6 inh inactive, EBI2 block inactive, APJ ag inactive and APJ antag confirm 90.
`CCn1ccnc1CN(C)C(=O)c1cc(COc2ccccc2SC)on1` gave CCR6 antag inactive, APJ antagonist inactive, FXN GAA850 act inactive, CXCR6 inh inactive, EBI2 block inactive and APJ ag inactive.
COc1ccc(CN2C(=O)CCC2(C)c2nc3ccccc3[nH]2)cc1 (centres undefined) was read as CXCR6 inh inactive and EBI2 block inactive.
Screening COc1ccc(-n2c(C)ccc2-c2ccccc2)cn1 returned CCR6 antag inactive, APJ antagonist 79, FXN GAA850 act inactive, CXCR6 inh inactive, EBI2 block inactive, APJ ag inactive and APJ antag confirm inactive.
O=C(NC(O)C(=O)c1cccs1)c1cccnc1 (centres undefined) was read as CCR6 antag inactive, APJ antagonist 50, FXN GAA850 act inactive, CXCR6 inh inactive, EBI2 block inactive, APJ ag inactive and APJ antag confirm inactive.
For CCOC(=O)c1c(-c2ccc(-c3ccccc3)cc2)csc1NC(=O)CNCCN(C)C the results were CCR6 antag 78, APJ antagonist 43, FXN GAA850 act inactive, CXCR6 inh inactive, EBI2 block inactive, APJ ag inactive and APJ antag confirm 96.
`Cc1ccc2nsnc2c1NC(=O)Cc1ccc(Cl)cc1` gave CCR6 antag inactive, APJ antagonist 45, FXN GAA850 act inactive, CXCR6 inh inactive, EBI2 block inactive, APJ ag inactive and APJ antag confirm inactive.

Source: PubChem (several laboratories)
